Source: paper PMC6030392 (Neoplasia (New York, N.Y.), 2018)
Like-named read-outs stand apart in the source and are kept apart here. Marks after values point to notes of the source that are not given here.

Assays:
[1] = C57BL × DBA/2 F1 mice; cited from earlier work
[2] = cited from earlier work
[3] = tested on: intracranial Mel57-luc tumors; test: Intracranial Mel57-luc tumor efficacy study; format: in vivo, FVB nude mice; settings: oral 100 mg/kg/day × 5
Method in brief: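 WT or Abcb1a/b;Abcg2^−/− FVB nude mice received Mel57-luc cells (100,000 cells/2 μl) stereotactically 2 mm lateral, 1 mm anterior to bregma, 3 mm deep. Tumor load was set by bioluminescence before stratification to oral test compound 100 mg/kg/day for 5 days, untreated control, or combination with oral inhibitor 20–30 min earlier. Repeated imaging was expressed relative to the first measurement and log-transformed.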

Bcrp1 = biological target: T1, Bcrp1 (Mus musculus, UniProt Q7TMS5); test: In vitro Transwell transport, MDCKII parent versus Bcrp1 transduced subline; format: in vitro ADME
T1 sequence (Q7TMS5 1-657): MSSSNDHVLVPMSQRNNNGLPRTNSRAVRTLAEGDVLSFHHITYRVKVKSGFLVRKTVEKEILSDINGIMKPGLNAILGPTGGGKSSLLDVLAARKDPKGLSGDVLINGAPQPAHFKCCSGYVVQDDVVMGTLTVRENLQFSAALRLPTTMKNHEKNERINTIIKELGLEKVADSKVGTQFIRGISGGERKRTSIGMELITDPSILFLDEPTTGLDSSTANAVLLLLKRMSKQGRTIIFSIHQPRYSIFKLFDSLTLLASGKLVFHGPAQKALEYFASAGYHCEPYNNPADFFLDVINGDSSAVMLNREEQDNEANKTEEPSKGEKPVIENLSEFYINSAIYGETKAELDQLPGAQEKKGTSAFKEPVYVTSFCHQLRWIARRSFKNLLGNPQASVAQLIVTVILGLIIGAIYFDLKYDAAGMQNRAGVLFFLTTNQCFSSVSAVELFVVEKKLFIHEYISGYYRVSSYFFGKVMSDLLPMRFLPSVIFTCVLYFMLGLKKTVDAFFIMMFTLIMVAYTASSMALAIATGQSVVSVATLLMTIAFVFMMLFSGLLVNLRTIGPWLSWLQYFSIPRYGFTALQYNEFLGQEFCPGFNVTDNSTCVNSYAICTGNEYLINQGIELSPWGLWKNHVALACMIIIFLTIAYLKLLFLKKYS
Method in brief: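 MDCKII parent and Bcrp1-transduced cells were grown 3 days on 3.0 μm polycarbonate Transwell filters (1 × 10⁶ cells/well) in MEM with 10% FBS at 37°C. Test compound (40 μg/ml in OptiMEM) went apical or basolateral. Inhibitor went to both sides, plus a P-gp blocker (5 μM). Sampling was every 30 min to 2 h, with half the donor refreshed each time. Wells leaking >1.5%/h were excluded. Analysis by HPLC.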

[4] = Stability in culture medium at 37°C; format: physicochemical
[5] = Plasma pharmacokinetics of oral temozolomide; format: in vivo, mice; settings: 100 mg/kg oral; WT n = 18, Abcb1a/b;Abcg2^−/− n = 19
[6] = tested on: GSC457 glioblastoma cells; test: Orthotopic GSC457 glioblastoma efficacy study; format: in vivo, murine; settings: oral 100 mg/kg/day × 7
[7] = Recovery in acceptor compartment of Transwell; format: in vitro ADME; settings: after 30 minutes; transport medium pH 7.4
Mdr1a (P-gp) = Mdr1a (P-gp) (Mus musculus, UniProt P21447); test: In vitro Transwell transport, LLC-PK1 parent versus Mdr1a transduced subline; format: in vitro ADME, murine; settings: temozolomide 40 μg/ml; LLC-PK1 vs LLC-Mdr1a
[8] = format: in vivo, FVB mice; settings: for AUC 0–7 h, brain: mean ± SE, n ≥ 7
Method in brief: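 Male FVB mice (WT, Abcg2^−/−, Abcb1a/b^−/−, Abcb1a/b;Abcg2^−/−; 8–15 weeks) got 50 mg/kg i.v. via tail vein. Groups of […] were sampled at 15 min, 1, 2, 4, 7 h by cardiac puncture (K-EDTA plasma, acidified with 1 M HCl). Brains were homogenized in pH 2 phosphate/1% BSA. Extracts (ethyl acetate) were run on HPLC in duplicate. AUC0–7h by linear trapezoidal rule; brain-to-plasma ratio per animal; two-way ANOVA with Bonferroni.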

[9] = dose level of 100 mg/kg; cited from earlier work
[10] = cited from earlier work; remark: listed apart in the source
[11] = cited from earlier work; remark: listed apart in the source
[12] = cited from earlier work; remark: listed apart in the source
[13] = Abcb1a/b^−/− mice, 50 mg/kg i.v.

Sequence of Mdr1a (P-gp) (P21447 whole entry): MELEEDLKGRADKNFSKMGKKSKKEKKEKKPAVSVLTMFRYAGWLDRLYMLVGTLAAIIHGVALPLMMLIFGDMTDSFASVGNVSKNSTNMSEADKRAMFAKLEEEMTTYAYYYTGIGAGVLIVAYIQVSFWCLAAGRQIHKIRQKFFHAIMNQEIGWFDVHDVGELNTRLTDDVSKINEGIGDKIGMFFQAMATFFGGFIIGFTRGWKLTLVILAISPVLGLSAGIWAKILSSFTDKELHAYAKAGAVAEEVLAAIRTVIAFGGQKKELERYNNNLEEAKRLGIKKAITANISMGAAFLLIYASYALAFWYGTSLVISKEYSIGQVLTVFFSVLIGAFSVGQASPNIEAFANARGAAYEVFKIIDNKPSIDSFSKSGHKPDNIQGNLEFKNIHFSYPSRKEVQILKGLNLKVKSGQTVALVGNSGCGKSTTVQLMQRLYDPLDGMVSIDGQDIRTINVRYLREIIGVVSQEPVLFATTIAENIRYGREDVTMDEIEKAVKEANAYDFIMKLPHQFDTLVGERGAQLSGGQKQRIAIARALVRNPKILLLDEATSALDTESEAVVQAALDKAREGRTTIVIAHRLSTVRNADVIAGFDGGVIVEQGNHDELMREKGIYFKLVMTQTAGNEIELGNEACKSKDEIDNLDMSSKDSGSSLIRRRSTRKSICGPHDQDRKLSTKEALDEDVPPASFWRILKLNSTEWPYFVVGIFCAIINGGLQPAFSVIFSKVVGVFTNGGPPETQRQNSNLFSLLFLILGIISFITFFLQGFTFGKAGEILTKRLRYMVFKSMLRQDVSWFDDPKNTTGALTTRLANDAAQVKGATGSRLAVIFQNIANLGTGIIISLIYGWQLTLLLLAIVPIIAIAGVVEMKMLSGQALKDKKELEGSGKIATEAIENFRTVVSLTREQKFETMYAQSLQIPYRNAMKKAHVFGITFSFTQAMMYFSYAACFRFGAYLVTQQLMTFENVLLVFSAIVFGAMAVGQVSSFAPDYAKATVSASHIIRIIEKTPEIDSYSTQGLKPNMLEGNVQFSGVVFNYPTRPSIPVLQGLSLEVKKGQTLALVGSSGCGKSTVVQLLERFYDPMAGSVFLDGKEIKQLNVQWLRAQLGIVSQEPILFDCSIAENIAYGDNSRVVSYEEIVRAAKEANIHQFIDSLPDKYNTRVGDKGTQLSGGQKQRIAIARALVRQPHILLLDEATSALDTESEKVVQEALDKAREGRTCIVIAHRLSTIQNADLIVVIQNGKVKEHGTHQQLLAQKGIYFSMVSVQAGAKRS

## Cn1nnc2c(C(N)=O)ncn2c1=O [temozolomide]
[1]
  oral bioavailability: almost complete
[2]
  main dose-limiting toxicity: bone marrow toxicity
[3]; Abcb1a/b;Abcg2^−/− mice
  antitumor efficacy against intracranial Mel57 tumors, relative to WT mice: significantly higher
[3]; WT mice
  antitumor efficacy against intracranial Mel57 tumors: modest efficacy
Bcrp1; temozolomide 40 μg/ml, MDCKII vs MDCKII-Bcrp1, zosuquidar 5 μM present
  transport by Bcrp1: clear vectorial transport by Bcrp1
[4]
  half-life: ~30 min
[5]
  plasma AUC in Abcb1a/b;Abcg2^−/− versus WT mice: not significantly different
[6]
  tumor growth and survival, Abcb1a/b;Abcg2^−/− compared to WT mice: significantly slower tumor growth and longer survival
[7]
  fraction of the donor concentration recovered in the acceptor compartment: at least 5%
Mdr1a (P-gp)
  transport by P-gp: very limited, if any, evidence for transport by P-gp
[8]; Abcb1a/b;Abcg2^−/− mice, 50 mg/kg i.v., P < .001
  increase of brain accumulation compared to WT mice: 50%
[8]; Abcb1a/b;Abcg2^−/− mice, 50 mg/kg i.v.
  AUC 0–7 h, brain: 57.09 ± 1.32**^/# μg/g.h
[8]; [13]
  increase of brain accumulation compared to WT mice: about 20%
  AUC 0–7 h, brain: 44.51 ± 1.56 µg·h/g
[8]; Abcg2^−/− mice, 50 mg/kg i.v.
  increase of brain accumulation compared to WT mice: 20%
  AUC 0–7 h, brain: 44.78 ± 1.88 µg·h/g
[8]; WT mice, 50 mg/kg i.v.
  AUC 0–7 h, brain: 36.81 ± 1.11 µg·h/g
[8]; combined deletion of Abcb1a/b and Abcg2, P < .001
  increase of brain penetration compared to wild-type controls: 1.5 fold
[8]; knockout vs WT mice, 50 mg/kg i.v.
  effect of absence of drug transporters on plasma clearance: did not affect the plasma clearance

## CO[C@@H]1[C@@H](OC(N)=O)[C@@H](O)[C@H](Oc2ccc3c(O)c(NC(=O)c4ccc(O)c(CC=C(C)C)c4)c(=O)oc3c2C)OC1(C)C [novobiocin]
Bcrp1; inhibitor 50 μM in the medium
  effect on Bcrp1-mediated transport of temozolomide: not sufficient

## COc1cc2ncnc(Nc3ccc(F)c(Cl)c3)c2cc1OCCCN1CCOCC1 [gefitinib]
Bcrp1; inhibitor 10 μM in the medium
  effect on Bcrp1-mediated transport of temozolomide: almost completely abrogated
[9]
  plasma levels: about 10 μM
[10]
  plasma levels achievable in patients relative to the level after 100 mg/kg: about 10 fold lower

## CC(=O)c1c(C)c2cnc(Nc3ccc(N4CCNCC4)cn3)nc2n(C2CCCC2)c1=O [palbociclib]
[11]
  higher brain penetration in Abcb1a/b^−/− compared to WT controls: approximately 15 fold

## C#Cc1cccc(Nc2ncnc3cc(OCCOC)c(OCCOC)cc23)c1 [erlotinib]
Bcrp1; inhibitor 10 μM in the medium
  effect on Bcrp1-mediated transport of temozolomide: almost completely abrogated

## COc1cc2c(cc1OC)CN(CCc1ccc(NC(=O)c3cccc4c(=O)c5cccc(OC)c5[nH]c34)cc1)CC2 [elacridar]
Bcrp1; inhibitor 5 μM in the medium
  effect on Bcrp1-mediated transport of temozolomide: almost completely abrogated

## Cc1ccc(NC(=O)c2ccc(CN3CCN(C)CC3)cc2)cc1Nc1nccc(-c2cccnc2)n1 [imatinib]
[12]
  oral bioavailability: > 90%
[11]; significantly enhanced in Abcb1a/b;Abcg2^−/− mice
  brain penetration: poor

## CC(=O)O[C@H]1C(=O)[C@@]2(C)[C@H]([C@H](OC(=O)c3ccccc3)[C@]3(O)C[C@H](OC(=O)[C@H](O)[C@@H](NC(=O)c4ccccc4)c4ccccc4)C(C)=C1C3(C)C)[C@]1(OC(C)=O)CO[C@@H]1C[C@@H]2O [paclitaxel]
[11]
  higher brain penetration in Abcb1a/b^−/− compared to WT controls: 5 fold
